In series [1] the test system is microRNA 21. Nature of the series: Inhibition of Dicer-mediated pre-miRNA-21 (unknown origin) processing using […] as substrate incubated for 15 mins by cat-ELCCA assay. Format: nucleic-acid assay. An outline of the steps: (§1)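 Cat-ELCCA format with immobilized pre-miRNA (pre-miR-21, or pre-let-7d as a related control substrate) processed by excess Dicer. Integrity of the terminal loop is read by trans-cyclooctene/methyltetrazine click ligation of modified HRP, giving chemiluminescent signal amplification. Assay buffer contains detergent. Dose–response curves give IC50 values reported as 95% confidence intervals.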

The subject of series [2] is Pre-let-7d miRNA. Description: Inhibition of Dicer-mediated pre-let-7d miRNA (unknown origin) processing using […] as substrate incubated for 15 mins by cat-ELCCA assay. Format: nucleic-acid assay. The gist of the method: as §1
Series [3] has as its target microRNA 21. Nature of the series: Binding affinity to pre-miRNA-21 (unknown origin) by SPR assay. Format: nucleic-acid assay. (In general: Surface plasmon resonance follows binding to a sensor surface in real time, without labels.)
The target in series [4] is Pre-let-7d miRNA. Description: Binding affinity to pre-let-7d miRNA (unknown origin) by SPR assay. The series is classed as nucleic-acid assay.
The test system of series [5] is microRNA 21. Nature of the series: Inhibition of pre-miRNA-21 (unknown origin) assessed as reduction in miRNA/Dicer interaction at 10 to 120 uM incubated for 40 mins by EMSA assay. The series is classed as nucleic-acid assay. The following applies: dose 10-120 µM. On the technique in general: Mobility shift assays separate free from complexed probe on a gel.
Series [6] concerns microRNA 21. Description: Inhibition of pre-miRNA-21 maturation in human HeLa cells transfected with firefly luciferase reporter gene assessed as reduction in luciferase gene expression at 100 uM incubated for 48 hrs by pmiRGlo-dual luciferase reporter assay. Format: cell-based. The gist of the method:
(§2)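 HeLa cells transiently transfected with pmiRGLO dual-luciferase reporters carrying miRNA target sites (miR-21 or let-7d) in the firefly luciferase 3′ UTR. Cells treated at 100 μM; luminescence read after 48 h. miR-21 mismatch reporter and empty-vector controls were included. Significance given as p values.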
A general note: In a reporter assay the amount or activity of a reporter protein is the signal.

The subject of series [7] is Pre-let-7d miRNA. Nature of the series: Inhibition of pre-let-7d miRNA maturation in human HeLa cells transfected with firefly luciferase reporter gene assessed as reduction in luciferase gene expression at 100 uM incubated for 48 hrs by pmiRGlo-dual luciferase reporter assay. Format: cell-based. The gist of the method: as §2
The next series relates to HeLa. Nature of the series: Cytotoxicity against human HeLa cells assessed as reduction in cell viability at 100 uM incubated for 48 hrs by CellTiter Glo assay. The series is classed as cell-based.

Experimental findings from ChEMBL document CHEMBL4814077, “Discovery of Surfactins as Inhibitors of MicroRNA Processing Using Cat-ELCCA” (ACS Med Chem Lett, 2021) are described below.

SMILES strings stand for the structures. Activity calls are given as the source filed them. The rule behind the calls is not given here. *1 amine or outer side, *2 acyl side, *3 side chain or, on linkers, in order; H or OH if unused. Where a SMILES comes first, the peptide text is derived from it. Bridges are numbered along the chain shown (N, C = ends). The star is where a group is joined. ξ: configuration not given here. Pentadecanoyl(3ξ-OH,15-Gua) = N=C(N)NCCCCCCCCCCCCC(O)CC(=O)*; X1 = CCC(C)CCCCCCCCC(CC(=O)[*:1])O[*:2]; X7 = CC(C)CCCCCCCCCC(CC(=O)[*:1])O[*:2]; X3 = CC(C)CCCCCCCCC(CC(=O)[*:1])O[*:2]; X5 = CCC(C)CCCCCCC(CC(=O)[*:1])O[*:2]; X2 = CCCCCCCCCCCC(CC(=O)[*:1])O[*:2]; X4 = CCCCCCCCCCC(CC(=O)[*:1])O[*:2]; X6 = CCCCCCCCCC(CC(=O)[*:1])O[*:2]

On to `CC(C)[C@@H]1NC(=O)[C@@H](C(C)C)NC(=O)[C@@H](NC(=O)CC(O)CCCCCCCCCCCCNC(=N)N)[C@@H](C)OC(=O)[C@@H](C)NC(=O)[C@@H](CC(N)=O)NC(=O)[C@@H]([C@H](C)O)NC1=O` (stereo partly drawn), for which the inhibition result with microRNA 21 [1] and with Pre-let-7d miRNA [2] was “inactive” in each case.

For the compound `CCC(C)CCCCCCCCC1CC(=O)N[C@@H](CCC(=O)O)C(=O)N[C@@H](CC(C)C)C(=O)N[C@@H](CC(C)C)C(=O)N[C@@H](C(C)C)C(=O)N[C@@H](CC(=O)O)C(=O)N[C@@H](CC(C)C)C(=O)N[C@@H](CC(C)C)C(=O)O1` (stereo partly drawn) (ELLVDLL; linker N-C via X1), the IC50 stood at 38 µM at microRNA 21 [1] and 54 µM with Pre-let-7d miRNA [2]. For the same compound, the inhibition result with microRNA 21 [1] and with Pre-let-7d miRNA [2] was “Dose-Dependent Effect” each time. Also, the Kd on microRNA 21 [3] was determined as 0.78 µM; on Pre-let-7d miRNA [4] it was 1.2 µM. In addition, the inhibition entry in the series on microRNA 21 [5] and in the series with Pre-let-7d miRNA [7] was “inactive” each time. Besides, the inhibition entry in the series on microRNA 21 [6] was “Active”. The Activity entry with HeLa is listed as “Toxic”.

Turning to `CCCCCCCCCCCC1CC(=O)N[C@@H](CCC(=O)O)C(=O)N[C@@H](CC(C)C)C(=O)N[C@@H](CC(C)C)C(=O)N[C@@H](C(C)C)C(=O)N[C@@H](CC(=O)O)C(=O)N[C@@H](CC(C)C)C(=O)N[C@@H](CC(C)C)C(=O)O1` (stereo partly drawn) (ELLVDLL; linker N-C via X2), the values for the IC50 against microRNA 21 [1] and in the series on Pre-let-7d miRNA [2] were 48 µM and 54 µM, respectively. Further, the inhibition result with microRNA 21 [1] and in the series with Pre-let-7d miRNA [2] was “Dose-Dependent Effect” each time. Besides, the Kd on microRNA 21 [3] came out at 0.73 µM; at Pre-let-7d miRNA [4], 1.4 µM.

In the case of `CC(C)CCCCCCCCC1CC(=O)N[C@@H](CCC(=O)O)C(=O)N[C@@H](CC(C)C)C(=O)N[C@@H](CC(C)C)C(=O)N[C@@H](C(C)C)C(=O)N[C@@H](CC(=O)O)C(=O)N[C@@H](CC(C)C)C(=O)N[C@@H](CC(C)C)C(=O)O1` (stereo partly drawn) (ELLVDLL; linker N-C via X3), the IC50 on microRNA 21 [1] was found to be 52 µM; in the series on Pre-let-7d miRNA [2] it was 70 µM. In addition, the inhibition entry in the series on microRNA 21 [1] and with Pre-let-7d miRNA [2] was “Dose-Dependent Effect” in each case. The Kd on microRNA 21 [3] is 0.43 µM; at Pre-let-7d miRNA [4], 2.5 µM.

Take `CCCCCCCCCCC1CC(=O)N[C@@H](CCC(=O)O)C(=O)N[C@@H](CC(C)C)C(=O)N[C@@H](CC(C)C)C(=O)N[C@@H](C(C)C)C(=O)N[C@@H](CC(=O)O)C(=O)N[C@@H](CC(C)C)C(=O)N[C@@H](CC(C)C)C(=O)O1` (stereo partly drawn) (ELLVDLL; linker N-C via X4): the IC50 at microRNA 21 [1] turned out to be 71 µM; in the series with Pre-let-7d miRNA [2], 97 µM. The inhibition entry in the series with microRNA 21 [1] and in the series on Pre-let-7d miRNA [2] was “Dose-Dependent Effect” each time. For the same compound, the results for the Kd at microRNA 21 [3] and at Pre-let-7d miRNA [4] were 0.38 µM and 0.3 µM, respectively.

Take `CCC(C)CCCCCCC1CC(=O)N[C@@H](CCC(=O)O)C(=O)N[C@@H](CC(C)C)C(=O)N[C@@H](CC(C)C)C(=O)N[C@@H](C(C)C)C(=O)N[C@@H](CC(=O)O)C(=O)N[C@@H](CC(C)C)C(=O)N[C@@H](CC(C)C)C(=O)O1` (stereo partly drawn) (ELLVDLL; linker N-C via X5): the IC50 against microRNA 21 [1] and with Pre-let-7d miRNA [2] was > 200 µM each time.

Take `CCCCCCCCCC1CC(=O)N[C@@H](CCC(=O)O)C(=O)N[C@@H](CC(C)C)C(=O)N[C@@H](CC(C)C)C(=O)N[C@@H](C(C)C)C(=O)N[C@@H](CC(=O)O)C(=O)N[C@@H](CC(C)C)C(=O)N[C@@H](CC(C)C)C(=O)O1` (stereo partly drawn) (ELLVDLL; linker N-C via X6): the IC50 against microRNA 21 [1] and in the series on Pre-let-7d miRNA [2] was > 200 µM in each case.

On to `CC(C)CCCCCCCCCC1CC(=O)N[C@@H](CCC(=O)O)C(=O)N[C@@H](CC(C)C)C(=O)N[C@@H](CC(C)C)C(=O)N[C@@H](C(C)C)C(=O)N[C@@H](CC(=O)O)C(=O)N[C@@H](CC(C)C)C(=O)N[C@@H](CC(C)C)C(=O)O1` (stereo partly drawn) (ELLVDLL; linker N-C via X7), for which the inhibition result in the series with microRNA 21 [1] and in the series with Pre-let-7d miRNA [2] was “inactive” each time.

Take `CC1NC(=O)C(CCC(N)=O)NC(=O)C(C(C)O)NC(=O)C(C(C)C)NC(=O)C(C(C)C)NC(=O)C(NC(=O)CC(O)CCCCCCCCCCCCNC(=N)N)C(C)OC1=O` (stereo not drawn) ({Pentadecanoyl(3ξ-OH,15-Gua)}-TVVTQA; ester 1-C; configuration not given here): the inhibition entry in the series with microRNA 21 [1] and in the series with Pre-let-7d miRNA [2] was “inactive” each time.

The term IC50 denotes the concentration at which inhibition is half-maximal. A high value points to a need for much substance. In general, Kd refers to the constant that tells how readily two partners part at equilibrium. Lower therefore signals a tighter complex.
